Experimental data as given in ChEMBL document CHEMBL3085745, “Plakinamine M, a steroidal alkaloid from the marine sponge Corticium sp” (2013).
Values after ≈ are worked out from the molar mass of the structure shown. Active and inactive are the calls of the source. The rule behind the calls is not given here.

Key:
[1] = system: Mycobacterium tuberculosis; test: Antimycobacterial activity against Mycobacterium tuberculosis H37Ra ATCC 25177 after 4 days by MTT assay; type: functional; settings: H37Ra ATCC 25177, 96 h
Outline: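 Inoculum from a frozen bacterial pellet diluted into fresh medium to a final 5×10⁵ CFU/mL, dispensed onto compound in quadruplicate wells. DMSO-only wells served as negative control and rifampicin at 250 ng/mL as positive control. Incubated 4 days at 37 °C, then MTT added for a further 12 h. After subtracting media-only blanks, % inhibition = (1 − Σtest/Σcontrol)×100.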

Candida albicans = test: Antifungal activity against Candida albicans at 50 ug/mL; type: functional, organism-based
Staphylococcus aureus = test: Antibacterial activity against Staphylococcus aureus at 50 ug/mL; type: functional, organism-based
Bacillus subtilis = test: Antibacterial activity against Bacillus subtilis at 50 ug/mL; type: functional, organism-based
Escherichia coli = test: Antibacterial activity against Escherichia coli at 50 ug/mL; type: functional, organism-based

Row | Structure (SMILES) | MIC [1] [µg/mL] | Activity (Candida albicans) | Activity (Staphylococcus aureus) | Activity (Bacillus subtilis) | Activity (Escherichia coli)
1 | CC(C)/C(=C\C[C@@H](C)[C@H]1CC[C@H]2C3=CC[C@H]4C[C@H](N(C)C)CC[C@]4(C)[C@H]3CC[C@]12C)CCN(C)C | 3.6 (≈ 7.46 µM) | Active | inactive | inactive | inactive
2 | CC(C)/C(=C\C[C@@H](C)[C@H]1CC[C@H]2C3=CC[C@H]4C[C@H](N(C)C)[C@@H](O)C[C@]4(C)[C@H]3CC[C@]12C)CCN(C)C | 15.8 (≈ 31.7 µM) | Active | inactive | inactive | inactive
